The text below walks through data of ChEMBL document CHEMBL3243941, “Hydrolysis of 3-chloro-3-cephems. Intramolecular nucleophilic attack in cefaclor” (J Med Chem, 1977).

≈ marks a conversion by molar mass, not a printed value.

Series [1] is described as follows: Hydrolytic stability of the compound assessed as beta-lactum ring opening rate at pH 10 at 35 degC by UV method. The format is physicochemical. As to conditions: buffer. The procedure, abridged: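 Pseudo-first-order rate constants for β-lactam ring opening, measured by UV at pH 10.0 and 35 °C and reported as k_obsd (s−1).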
Series [2] concerns Klebsiella pneumoniae. The series is described as follows: Antibacterial activity against Klebsiella pneumoniae X26 assessed as growth inhibition. The format is functional.
Series [3] deals with Klebsiella aerogenes. Description: Antibacterial activity against Enterobacter aerogenes X68 assessed as growth inhibition. In kind it is functional.
Series [4] can be described thus: Antibacterial activity against Salmonella heidelberg X514 assessed as growth inhibition. The format is functional, Salmonella enterica subsp. enterica serovar Heidelberg. As to conditions: Salmonella enterica.
Series [5] has as its system Shigella sp. The series is described as follows: Antibacterial activity against Shigella sp. N9 assessed as growth inhibition. In kind it is functional.
The subject of series [6] is Escherichia coli. The series is described as follows: Antibacterial activity against Escherichia coli N10 assessed as growth inhibition. The format is functional.

By MIC is commonly meant the least concentration at which growth counts as inhibited. Turning to `CC(=O)OCC1=C(C(=O)O)N2C(=O)[C@@H](NC(=O)Cc3cccs3)[C@H]2SC1` [CEPHALOTHIN], in series [1], the k obsd was 9.7e-05 s⁻¹. The MIC in series [2] stood at 1 µg/mL (≈ 2.52 µM); in series [3] it was 3 µg/mL (≈ 7.57 µM); in series [4], 1 µg/mL (≈ 2.52 µM); in series [5] it was 14 µg/mL (≈ 35.3 µM); in series [6] it was 15 µg/mL (≈ 37.8 µM).

In the case of `O=C(COc1ccccc1)N[C@@H]1C(=O)N2C(C(=O)O)=C(Cl)CS[C@H]12`, the k obsd in series [1] was 0.000183 s⁻¹.

`O=C(Cc1cccs1)N[C@@H]1C(=O)N2C(C(=O)O)=C(Cl)CS[C@H]12`: the k obsd in series [1] worked out at 0.000131 s⁻¹. Further, the MIC in series [2] came to 0.8 µg/mL (≈ 2.23 µM); in series [3] it was 0.9 µg/mL (≈ 2.51 µM); in series [4], 0.9 µg/mL (≈ 2.51 µM); in series [5], 17.5 µg/mL (≈ 48.8 µM); in series [6], 21.2 µg/mL (≈ 59.1 µM).

Regarding `CC1=C(C(=O)O)N2C(=O)[C@@H](NC(=O)Cc3cccs3)[C@H]2SC1`, the k obsd in series [1] was 1.07e-05 s⁻¹. The MIC came out at 10 µg/mL (≈ 29.5 µM) in series [2]; 30 µg/mL (≈ 88.6 µM) in series [3]; 29 µg/mL (≈ 85.7 µM) in series [4]; 120 µg/mL (≈ 355 µM) in series [5]; 116 µg/mL (≈ 343 µM) in series [6].

Regarding `N[C@@H](C(=O)N[C@@H]1C(=O)N2C(C(=O)O)=C(Cl)CS[C@H]12)c1ccccc1` [CEFACLOR ANHYDROUS], the k obsd in series [1] worked out at 0.000287 s⁻¹.
